inhibition, EC50 and selectivity ratio data for one molecule are collected here from ChEMBL document CHEMBL4619723, “New CDK8 inhibitors as potential anti-leukemic agents - Design, synthesis and biological evaluation” (Bioorg Med Chem, 2020).

The target of data set [1] is 1-phosphatidylinositol 3-phosphate 5-kinase (Homo sapiens) (UniProt Q9Y2I7). Description: Inhibition of biotinylated ligand binding to wild-type human partial length PIKFYVE (F1512 to C2098 residues) expressed in mammalian expression system at 50 nM measured after 1 hr by kinomescan assay relative to control.
The target in data set [2] is Non-receptor tyrosine-protein kinase TNK1 (Homo sapiens) (UniProt Q13470). Description: Inhibition of biotinylated ligand binding to wild-type human full length TNK1 (M1 to P661 residues) expressed in bacterial expression system at 50 nM measured after 1 hr by kinomescan assay relative to control. Summed up: (§1)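 Kinase-tagged T7 phage was grown in an E. coli BL21-derived host at 32 °C until lysis, and the lysate was clarified. Kinase was bound to streptavidin beads carrying a biotinylated ligand, with test compound at 50 nM (final DMSO), in binding buffer for 1 h at rt. Bound kinase was eluted and quantified by qPCR. Result is POC relative to the DMSO (100%) and control-compound (0%) references.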

For data set [3], the target named is Cyclin-dependent kinase 19 (Homo sapiens) (UniProt Q9BWU1). The data set can be described thus: Inhibition of biotinylated ligand binding to wild-type human partial length CDK11 (M1 to N360 residues) expressed in bacterial expression system at 50 nM measured after 1 hr by kinomescan assay relative to control. Summed up:
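T7 phage-tagged kinase lysates from E. coli BL21 were mixed with streptavidin beads carrying biotinylated ligand and 50 nM compound. Incubated 1 h at room temperature with shaking, washed, then eluted 30 min with 0.5 μM non-biotinylated ligand. Kinase was quantified by qPCR. POC = (test − positive)/(DMSO − positive) ×100, with a control compound as positive.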

In data set [4] the target is Mitogen-activated protein kinase 13 (Homo sapiens) (UniProt O15264). Description: Inhibition of biotinylated ligand binding to wild-type human full length p38-delta (M1 to L365 residues) expressed in bacterial expression system at 50 nM measured after 1 hr by kinomescan assay relative to control. Summed up: as §1
Data set [5] deals with Serine/threonine-protein kinase MAK (Homo sapiens) (UniProt P20794). Description: Inhibition of biotinylated ligand binding to wild-type human partial length MAK (M1 to P314 residues) expressed in bacterial expression system at 50 nM measured after 1 hr by kinomescan assay relative to control.
The target in data set [6] is Serine/threonine-protein kinase RIO2 (Homo sapiens) (UniProt Q9BVS4). The data set can be described thus: Inhibition of biotinylated ligand binding to wild-type human partial length RIOK2 (M1 to D313 residues) expressed in mammalian expression system at 50 nM measured after 1 hr by kinomescan assay relative to control. Summed up:
(§2)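 Competition binding: kinase was bound to streptavidin beads carrying a biotinylated ligand, with test compound at 50 nM, in 20% SeaBlock, 0.17x PBS, 0.05% Tween 20 and 6 mM DTT for 1 h at rt with shaking. After washing, kinase was eluted with 0.5 μM free ligand and quantified by qPCR. Result is POC relative to the DMSO (100%) and control-compound (0%) references.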

In data set [7] the target is NUAK family SNF1-like kinase 2 (Homo sapiens) (UniProt Q9H093). Description: Inhibition of biotinylated ligand binding to wild-type human partial length SNARK (P22 to A333 residues) expressed in mammalian expression system at 50 nM measured after 1 hr by kinomescan assay relative to control. In a few lines: as §2
In data set [8] the target is Phosphatidylinositol 5-phosphate 4-kinase type-2 beta (Homo sapiens) (UniProt P78356). Description: Inhibition of biotinylated ligand binding to wild-type human full length PIP5K2B (M1 to T416 residues) expressed in bacterial expression system at 50 nM measured after 1 hr by kinomescan assay relative to control. Summed up: as §1
The test system of the next data set is NRK. Description: cells. Particulars: Rattus norvegicus, 48 h.
Another data set deals with OCI-AML-3. Description: cells. The settings on record: Homo sapiens, OCI-AML-3, 48 h.
The test system of the next data set is H9c2. Description: cells. The settings on record: Rattus norvegicus, H9c2, 48 h.
Data set [9] addresses Rho-associated protein kinase 2 (Homo sapiens) (UniProt O75116). Description: Inhibition of biotinylated ligand binding to wild-type human partial length ROCK2 (M1 to T431 residues) expressed in mammalian expression system at 50 nM measured after 1 hr by kinomescan assay relative to control. In a few lines:
as §2

Data set [10] addresses Activin receptor type-1 (Homo sapiens) (UniProt Q04771). The data set can be described thus: Inhibition of biotinylated ligand binding to wild-type human ACVR1 (C188 to C509 residues) expressed in bacterial expression system at 50 nM measured after 1 hr by kinomescan assay relative to control. In a few lines:
as §1

In data set [11] the target is Rho-associated protein kinase 1 (Homo sapiens) (UniProt Q13464). The data set can be described thus: Inhibition of biotinylated ligand binding to wild-type human partial length ROCK1 (M1 to R415 residues) expressed in mammalian expression system at 50 nM measured after 1 hr by kinomescan assay relative to control. In a few lines:
as §2

The target of data set [12] is SRSF protein kinase 3 (Homo sapiens) (UniProt Q9UPE1). Description: Inhibition of biotinylated ligand binding to wild-type human partial length SRPK3 (P41 to P567 residues) expressed in bacterial expression system at 50 nM measured after 1 hr by kinomescan assay relative to control. In a few lines: as §1
Data set [13] addresses Serine/threonine-protein kinase 32A (Homo sapiens) (UniProt Q8WU08). Description: Inhibition of biotinylated ligand binding to wild-type human full length YANK1 (M1 to L396 residues) expressed in mammalian expression system at 50 nM measured after 1 hr by kinomescan assay relative to control. In a few lines:
as §2

The target of data set [14] is Dual specificity protein kinase CLK4 (Homo sapiens) (UniProt Q9HAZ1). Description: Inhibition of biotinylated ligand binding to wild-type human partial length CLK4 (R135 to K481 residues) expressed in bacterial expression system at 50 nM measured after 1 hr by kinomescan assay relative to control. In a few lines:
as §1

Data set [15] addresses cAMP-dependent protein kinase catalytic subunit beta (Homo sapiens) (UniProt P22694). Description: Inhibition of biotinylated ligand binding to wild-type human full length PKAC-beta (M1 to F351 residues) expressed in bacterial expression system at 50 nM measured after 1 hr by kinomescan assay relative to control.
Data set [16] deals with cAMP-dependent protein kinase catalytic subunit alpha (Homo sapiens) (UniProt P17612). Description: Inhibition of biotinylated ligand binding to wild-type human partial length PKAC-alpha (G10 to F351 residues) expressed in bacterial expression system at 50 nM measured after 1 hr by kinomescan assay relative to control.
Data set [17] concerns the target Serine/threonine-protein kinase haspin (Homo sapiens) (UniProt Q8TF76). Description: Inhibition of biotinylated ligand binding to wild-type human partial length HASPIN (I452 to K798 residues) expressed in mammalian expression system at 50 nM measured after 1 hr by kinomescan assay relative to control.
Data set [18] deals with G protein-coupled receptor kinase 4 (Homo sapiens) (UniProt P32298). Description: Inhibition of biotinylated ligand binding to wild-type human full length GRK4 (M1 to C578 residues) expressed in bacterial expression system at 50 nM measured after 1 hr by kinomescan assay relative to control. In a few lines: as §1
Data set [19] is described as follows: Selectivity ratio of EC50 for rat NRK cells to EC50 for human MOLM13 cells. In kind it is toxicity. Particulars: NRK cells versus MOLM13 cells, read-out: Ratio EC50.

Dual specificity protein kinase CLK4 (Homo sapiens), sequence (Q9HAZ1 whole entry, looked up, the tested form may be a part): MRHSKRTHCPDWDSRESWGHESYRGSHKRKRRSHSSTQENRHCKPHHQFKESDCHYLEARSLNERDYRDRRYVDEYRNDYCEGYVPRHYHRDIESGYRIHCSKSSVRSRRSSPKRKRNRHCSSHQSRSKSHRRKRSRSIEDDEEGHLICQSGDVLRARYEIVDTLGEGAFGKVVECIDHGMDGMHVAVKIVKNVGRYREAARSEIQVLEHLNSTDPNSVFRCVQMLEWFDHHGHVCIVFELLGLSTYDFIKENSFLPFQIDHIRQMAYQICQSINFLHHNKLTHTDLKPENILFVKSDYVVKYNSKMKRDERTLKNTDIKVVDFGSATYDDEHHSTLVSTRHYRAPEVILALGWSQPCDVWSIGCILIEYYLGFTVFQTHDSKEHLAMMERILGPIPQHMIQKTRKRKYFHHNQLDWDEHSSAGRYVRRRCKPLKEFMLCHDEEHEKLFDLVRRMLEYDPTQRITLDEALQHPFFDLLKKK
Non-receptor tyrosine-protein kinase TNK1 (Homo sapiens), sequence (Q13470 whole entry, the tested form may be a part): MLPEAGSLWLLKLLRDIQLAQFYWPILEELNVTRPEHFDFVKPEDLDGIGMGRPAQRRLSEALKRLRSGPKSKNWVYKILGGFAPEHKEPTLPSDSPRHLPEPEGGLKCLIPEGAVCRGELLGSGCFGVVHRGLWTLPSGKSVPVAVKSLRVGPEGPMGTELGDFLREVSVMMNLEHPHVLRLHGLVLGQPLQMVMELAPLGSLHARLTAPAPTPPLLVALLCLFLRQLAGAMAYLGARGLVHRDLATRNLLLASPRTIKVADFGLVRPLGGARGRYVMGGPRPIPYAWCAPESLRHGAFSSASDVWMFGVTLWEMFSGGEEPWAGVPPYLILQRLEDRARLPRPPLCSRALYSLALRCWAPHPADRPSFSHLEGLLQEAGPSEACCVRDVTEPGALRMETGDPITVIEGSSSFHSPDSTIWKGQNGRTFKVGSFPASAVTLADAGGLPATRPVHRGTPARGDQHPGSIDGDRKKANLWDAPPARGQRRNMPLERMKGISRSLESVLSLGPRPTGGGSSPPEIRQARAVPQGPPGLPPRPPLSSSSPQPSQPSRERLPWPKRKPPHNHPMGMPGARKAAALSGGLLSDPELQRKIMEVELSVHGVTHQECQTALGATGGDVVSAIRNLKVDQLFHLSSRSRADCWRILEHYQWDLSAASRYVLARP
Serine/threonine-protein kinase MAK (Homo sapiens), sequence (P20794 whole entry, the tested form may be a part): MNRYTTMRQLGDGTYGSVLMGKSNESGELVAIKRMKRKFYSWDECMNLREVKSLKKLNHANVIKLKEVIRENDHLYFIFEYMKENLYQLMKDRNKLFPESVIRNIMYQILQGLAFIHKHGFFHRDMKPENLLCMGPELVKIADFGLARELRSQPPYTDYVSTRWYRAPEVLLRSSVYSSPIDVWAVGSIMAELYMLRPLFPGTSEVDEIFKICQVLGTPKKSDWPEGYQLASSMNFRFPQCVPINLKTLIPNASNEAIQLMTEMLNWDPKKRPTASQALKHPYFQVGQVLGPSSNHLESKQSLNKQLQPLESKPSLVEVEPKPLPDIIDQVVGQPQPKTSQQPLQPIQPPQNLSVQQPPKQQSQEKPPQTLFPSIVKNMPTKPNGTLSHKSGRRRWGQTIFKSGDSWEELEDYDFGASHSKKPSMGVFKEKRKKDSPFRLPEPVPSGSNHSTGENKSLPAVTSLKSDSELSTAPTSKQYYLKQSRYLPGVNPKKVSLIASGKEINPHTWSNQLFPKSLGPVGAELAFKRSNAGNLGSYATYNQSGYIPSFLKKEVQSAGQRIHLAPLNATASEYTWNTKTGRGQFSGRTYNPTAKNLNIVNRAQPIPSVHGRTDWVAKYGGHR
Serine/threonine-protein kinase RIO2 (Homo sapiens), sequence (Q9BVS4 whole entry, looked up, the tested form may be a part): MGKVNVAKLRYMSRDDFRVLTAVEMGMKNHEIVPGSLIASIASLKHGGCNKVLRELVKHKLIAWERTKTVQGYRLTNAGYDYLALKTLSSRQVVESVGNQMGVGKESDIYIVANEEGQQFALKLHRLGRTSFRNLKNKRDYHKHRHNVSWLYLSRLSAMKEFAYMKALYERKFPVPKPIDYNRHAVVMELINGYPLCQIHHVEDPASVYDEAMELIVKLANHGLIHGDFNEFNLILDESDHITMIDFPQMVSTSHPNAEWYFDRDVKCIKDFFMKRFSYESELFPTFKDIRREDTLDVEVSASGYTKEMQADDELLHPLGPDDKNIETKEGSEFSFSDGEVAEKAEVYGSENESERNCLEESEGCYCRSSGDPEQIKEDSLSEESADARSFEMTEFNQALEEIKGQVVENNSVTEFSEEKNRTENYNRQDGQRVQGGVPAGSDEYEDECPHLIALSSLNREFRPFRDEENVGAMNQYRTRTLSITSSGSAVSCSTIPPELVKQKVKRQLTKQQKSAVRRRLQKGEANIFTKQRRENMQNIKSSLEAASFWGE
SRSF protein kinase 3 (Homo sapiens), sequence (Q9UPE1 whole entry, the tested form may be a part): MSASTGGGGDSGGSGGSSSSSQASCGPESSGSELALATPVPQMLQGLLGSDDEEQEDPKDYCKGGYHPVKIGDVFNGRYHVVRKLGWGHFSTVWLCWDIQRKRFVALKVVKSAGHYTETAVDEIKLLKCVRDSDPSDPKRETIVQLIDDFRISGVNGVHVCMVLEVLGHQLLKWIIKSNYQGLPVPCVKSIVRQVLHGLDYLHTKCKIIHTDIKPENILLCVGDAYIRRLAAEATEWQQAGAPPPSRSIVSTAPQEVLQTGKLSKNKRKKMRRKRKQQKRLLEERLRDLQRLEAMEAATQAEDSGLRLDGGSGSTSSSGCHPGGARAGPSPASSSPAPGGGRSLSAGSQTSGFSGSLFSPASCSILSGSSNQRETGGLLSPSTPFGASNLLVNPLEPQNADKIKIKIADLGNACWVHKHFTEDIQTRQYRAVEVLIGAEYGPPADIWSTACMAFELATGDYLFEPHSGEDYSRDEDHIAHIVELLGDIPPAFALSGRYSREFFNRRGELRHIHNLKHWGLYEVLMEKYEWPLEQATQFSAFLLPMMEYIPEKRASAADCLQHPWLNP
NUAK family SNF1-like kinase 2 (Homo sapiens), sequence (Q9H093 whole entry, the tested form may be a part): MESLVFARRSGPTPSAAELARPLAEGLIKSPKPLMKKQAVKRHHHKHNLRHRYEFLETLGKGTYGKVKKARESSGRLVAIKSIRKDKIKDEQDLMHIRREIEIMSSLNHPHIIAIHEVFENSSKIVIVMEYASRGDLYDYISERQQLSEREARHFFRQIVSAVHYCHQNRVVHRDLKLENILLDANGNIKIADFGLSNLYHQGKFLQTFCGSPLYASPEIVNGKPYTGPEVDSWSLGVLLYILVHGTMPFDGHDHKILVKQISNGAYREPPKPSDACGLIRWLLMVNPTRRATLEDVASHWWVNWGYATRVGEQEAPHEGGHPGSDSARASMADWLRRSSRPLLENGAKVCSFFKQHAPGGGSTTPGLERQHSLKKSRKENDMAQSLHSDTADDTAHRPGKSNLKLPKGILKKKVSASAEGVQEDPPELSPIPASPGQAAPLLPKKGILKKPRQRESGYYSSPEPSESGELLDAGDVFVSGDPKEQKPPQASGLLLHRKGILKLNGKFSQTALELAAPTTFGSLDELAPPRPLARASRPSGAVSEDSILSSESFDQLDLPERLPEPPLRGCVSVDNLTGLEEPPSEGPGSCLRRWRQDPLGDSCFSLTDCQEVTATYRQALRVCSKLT
Cyclin-dependent kinase 19 (Homo sapiens), sequence (Q9BWU1 whole entry, the tested form may be a part): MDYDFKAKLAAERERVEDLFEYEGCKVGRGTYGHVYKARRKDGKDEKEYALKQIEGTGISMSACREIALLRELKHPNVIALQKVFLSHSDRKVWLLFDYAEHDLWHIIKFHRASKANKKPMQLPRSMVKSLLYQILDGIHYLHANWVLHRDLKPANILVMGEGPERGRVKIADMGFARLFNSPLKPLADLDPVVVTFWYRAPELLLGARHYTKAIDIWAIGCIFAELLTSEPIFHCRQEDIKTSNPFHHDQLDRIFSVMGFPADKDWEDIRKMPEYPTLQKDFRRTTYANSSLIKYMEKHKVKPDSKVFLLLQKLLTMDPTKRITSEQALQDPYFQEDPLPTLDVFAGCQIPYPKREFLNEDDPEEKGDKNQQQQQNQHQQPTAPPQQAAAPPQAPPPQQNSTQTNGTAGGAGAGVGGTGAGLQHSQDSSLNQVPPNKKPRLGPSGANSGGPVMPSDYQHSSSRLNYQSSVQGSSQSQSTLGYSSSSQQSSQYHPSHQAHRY
Serine/threonine-protein kinase 32A (Homo sapiens), sequence (Q8WU08 whole entry, the tested form may be a part): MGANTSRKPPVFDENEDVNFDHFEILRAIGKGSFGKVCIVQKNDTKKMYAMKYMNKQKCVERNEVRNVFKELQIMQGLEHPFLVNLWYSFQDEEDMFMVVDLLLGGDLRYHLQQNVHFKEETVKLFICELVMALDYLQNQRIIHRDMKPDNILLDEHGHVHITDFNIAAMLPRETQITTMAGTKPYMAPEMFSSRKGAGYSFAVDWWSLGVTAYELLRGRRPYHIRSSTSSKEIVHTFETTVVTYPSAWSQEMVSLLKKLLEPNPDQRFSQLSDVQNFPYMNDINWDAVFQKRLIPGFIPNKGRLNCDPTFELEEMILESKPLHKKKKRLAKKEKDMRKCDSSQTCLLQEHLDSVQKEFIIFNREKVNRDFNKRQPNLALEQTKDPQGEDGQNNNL
Phosphatidylinositol 5-phosphate 4-kinase type-2 beta (Homo sapiens), sequence (P78356 whole entry, the tested form may be a part): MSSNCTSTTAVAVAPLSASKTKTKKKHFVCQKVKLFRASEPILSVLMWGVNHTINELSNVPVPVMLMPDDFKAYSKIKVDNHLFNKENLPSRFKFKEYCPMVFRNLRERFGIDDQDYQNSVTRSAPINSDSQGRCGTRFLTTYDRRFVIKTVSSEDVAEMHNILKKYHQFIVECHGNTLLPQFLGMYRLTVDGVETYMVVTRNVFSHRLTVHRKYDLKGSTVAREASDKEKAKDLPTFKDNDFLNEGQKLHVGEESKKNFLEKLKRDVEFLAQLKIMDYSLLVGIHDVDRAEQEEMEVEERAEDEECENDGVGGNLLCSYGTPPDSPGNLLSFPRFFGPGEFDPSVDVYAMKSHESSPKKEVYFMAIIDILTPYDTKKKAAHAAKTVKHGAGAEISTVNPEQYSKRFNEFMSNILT

`CN(C)[C@@H]1CC[C@@]2(C)[C@@H](CC[C@@H]3[C@@H]2CC[C@]2(C)C(c4cccc5cnccc45)=CC[C@@H]32)C1`: the inhibition in data set [1], in [2], in data set [3], in data set [4], in [5] and in [6] was > 80% throughout. For the same molecule, the inhibition in data set [7], in data set [8], in [9], in [10], in [11] and in [12] was > 80% throughout. Moreover, the inhibition in data set [13], in data set [14], in [15], in data set [16], in [17] and in data set [18] was > 80% in each case. Moreover, the concentration giving a half-maximal response (EC50) – broadly, the concentration needed to bring the measured effect to its halfway point – in the data set on NRK is 16.2 µM; in the data set on OCI-AML-3 it was 4.8 µM; with H9c2 it was 12.5 to 25 µM. The selectivity ratio in data set [19] was in the range of 3 to 4.
